The source of these data is ChEMBL document CHEMBL1123243, “Studies on prodrugs. 5. Synthesis and antimicrobial activity of N-(oxoalkyl)norfloxacin derivatives” (J Med Chem, 1986).

One data set deals with Bacillus subtilis. The data set is described as follows: Compound was tested for antimicrobial activity against Bacillus subtilis ATCC 6633. Format: functional. The method, boiled down:
(§1)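 Agar dilution on Mueller-Hinton agar with serial 2-fold dilutions; plate concentrations 0.006 to 100 µg/mL. Inoculum about 10^6 cfu/mL. Plates incubated at 37 °C for 18 h. MIC is the lowest concentration preventing visible growth.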

The subject of data set [1] is Escherichia coli. The data set is described as follows: Compound was tested for antimicrobial activity in mice infected with Escherichia coli KC-14 after peroral administration. Type of data set: functional. The following applies: po. The method, boiled down:
(§2)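 Male ddy mice (20 ± 2 g), groups of 10, were infected ip with 0.5 mL of bacteria at 10 or 100 times the 50% lethal dose. Compound was suspended in 0.5% sodium carboxymethyl cellulose and given orally 1 h postinfection. Survival was scored after 1 week.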

Data set [2] concerns Escherichia coli. The data set is described as follows: Compound was tested for antimicrobial activity against Escherichia coli KC-14. Format: functional. The method, boiled down:
as §1

Another data set deals with Klebsiella pneumoniae. The data set is described as follows: Compound was tested for antimicrobial activity against Klebsiella pneumonia IFO3512. Format: functional. The method in brief: as §1
The next data set concerns Proteus vulgaris. The data set is described as follows: Compound was tested for antimicrobial activity against Proteus vulgaris OX-19. Format: functional. The method, boiled down: as §1
The next data set has as its system Pseudomonas aeruginosa. Description: Compound was tested for antimicrobial activity against Pseudomonas aeruginosa PAO1. Format: functional. The method, boiled down: as §1
The next data set concerns Serratia marcescens. The data set is described as follows: Compound was tested for antimicrobial activity against Serratia marcescens 16. Format: functional. The method in brief:
as §1

The next data set deals with Staphylococcus aureus. Description: Compound was tested for antimicrobial activity against Staphylococcus aureus FDA207PJC-1. Type of data set: functional. Set-up: unit: µg/mL. The method, boiled down: as §1
In data set [3] the test system is Mus musculus. Description: Serum concentration in mice, after oral administration at a dose of 100 mg/kg p.o. at 0.5 h. Further details: dose 100 mg/kg. Type of data set: functional, organism-based. The method in brief: (§3)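 Mice were given compound orally as a suspension in 0.5% sodium carboxymethyl cellulose at 100 mg/kg (NFLX-equivalent dose). Animals were killed by bleeding at 0.5, 1.0, 2.0 and 4.0 h. Serum norfloxacin and parent compound were measured by HPLC.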

Data set [4] deals with Mus musculus. Description: Serum concentration in mice, after oral administration at a dose of 100 mg/kg p.o. at 1 hr. Type of data set: functional, organism-based. Further details: dose 100 mg/kg. The method in brief:
as §3

For data set [5], the system named is Mus musculus. The data set is described as follows: (§4) Serum concentration in mice, after oral administration at a dose of 100 mg/kg p.o. at 2 hr. Format: functional, organism-based. Set-up: dose 100 mg/kg. The method in brief:
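Compound was suspended in 0.5% sodium carboxymethyl cellulose and given orally to mice at 100 mg/kg, as a dose equivalent to 100 mg/kg NFLX. Mice were killed by bleeding at 0.5, 1.0, 2.0 and 4.0 h. Serum NFLX and parent compound were each measured by HPLC.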

Data set [6] has as its system Mus musculus. The data set is described as follows: Serum concentration in mice, after oral administration at a dose of 100 mg/kg p.o. at 5 hr. Format: functional, organism-based. Set-up: dose 100 mg/kg.
The test system of data set [7] is Mus musculus. Description: Compound was tested for antimicrobial activity in mice infected with Pseudomonas aeruginosa E2,po. Type of data set: functional. The method, boiled down: (§5)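 Male ddy mice (20 ± 2 g, groups of 10) received an intraperitoneal inoculum of 0.5 mL bacterial dilution at 10 or 100 times the 50% lethal dose. Compound was suspended in 0.5% sodium carboxymethyl cellulose and given orally 1 h postinfection.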

In data set [8] the test system is Mus musculus. The data set is described as follows: Compound was tested for antimicrobial activity in mice infected with Staphylococcus aureus smith, po. Format: functional. The method, boiled down:
as §2

The test system of data set [9] is Mus musculus. The data set is described as follows: Serum concentration in mice, after oral administration at a dose of 50 mg/kg p.o. at 2 hr. Format: functional, organism-based. Further details: dose 50 mg/kg.
Data set [10] can be described thus: Lethal dose was measured in rat after iv administration. Particulars: in vivo. Format: toxicity, organism-based. The method in brief: (§6)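 Each compound was suspended in 0.5% cmc and given by the stated route. Deaths were counted within 1 week, and LD50 was calculated by the method of Weil.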
A short description of data set [11]: Lethal dose was measured in rat after oral administration. Format: toxicity, organism-based. Particulars: in vivo. The method, boiled down: as §6
Data set [12] is described as follows: Compound was evaluated for area under curve doses in […] at 100 mg/kg po. Further details: dose 100 mg/kg. Type of data set: functional, organism-based.
The test system of data set [13] is Mus musculus. Description: Compound was tested for antimicrobial activity in mice infected with Escherichia coli KC-14, po. Type of data set: functional. The method, boiled down: as §2
For data set [14], the system named is Mus musculus. Description: Serum Levels in mice, after oral administration at a dose of 100 mg/kg p.o. at 0.5 h. Type of data set: functional, organism-based. Set-up: dose 100 mg/kg. The method in brief:
as §3

Data set [15] has as its system Mus musculus. The data set is described as follows: Serum Levels in mice, after oral administration at a dose of 100 mg/kg p.o. at 1 hr. Set-up: dose 100 mg/kg. Type of data set: functional, organism-based. The method, boiled down:
as §3

The subject of data set [16] is Mus musculus. Description: Serum Levels in mice, after oral administration at a dose of 100 mg/kg p.o. at 2 hr. Format: functional, organism-based. Set-up: dose 100 mg/kg. The method, boiled down: as §3
The subject of data set [17] is Mus musculus. Description: Serum Levels in mice, after oral administration at a dose of 100 mg/kg p.o. at 5 hr. Type of data set: functional, organism-based. Set-up: dose 100 mg/kg.
The test system of data set [18] is Mus musculus. The data set is described as §4. Format: functional, organism-based. Set-up: dose 100 mg/kg. The method in brief: as §3
This is another data set of the same source.

Data set [19] deals with Mus musculus. The data set is described as follows: Compound was tested for antimicrobial activity in mice infected with Staphylococcus aureus smith. po. Format: functional. The method in brief:
as §5

As to `CCn1cc(C(=O)O)c(=O)c2cc(F)c(N3CCN(CC(=O)c4ccccc4)CC3)cc21`, the Activity in the data set with Bacillus subtilis worked out at 0.78; with Escherichia coli [2], 0.78; in the data set on Klebsiella pneumoniae, 0.78; with Proteus vulgaris, 0.39; with Pseudomonas aeruginosa, 1.56; with Serratia marcescens, 1.56. This compound came in with an Activity with Staphylococcus aureus of 0.78. The ED50 (as a rule, the dose at which the effect has come halfway, by size or by number of responders) in the data set on Escherichia coli [1] is above 7.5 mg/kg.
For `CCn1cc(C(=O)O)c(=O)c2cc(F)c(N3CCN(CC(=O)C(C)(C)C)CC3)cc21`, the Activity in the data set with Bacillus subtilis is reported as 0.78; in the data set on Escherichia coli [2] it was 12.5; with Klebsiella pneumoniae, 0.78; in the data set with Proteus vulgaris, 3.13; with Pseudomonas aeruginosa it was 50; with Serratia marcescens, below 100. Further, the Activity in the data set with Staphylococcus aureus was determined as 0.78. It took a dose of 7.13 mg/kg to reach the 50% effect level in the data set on Escherichia coli [1] (ED50). In addition, the Serum concentration amounted to 19.6 µg/mL in the data set on Mus musculus [3], 15.4 µg/mL in the data set with Mus musculus [4], 9.4 µg/mL with Mus musculus [5] and 6.73 µg/mL with Mus musculus [6].
As for `CCn1cc(C(=O)O)c(=O)c2cc(F)c(N3CCN(C(C)(C)C(C)=O)CC3)cc21`, the Activity in the data set on Bacillus subtilis is reported as 0.39; in the data set on Escherichia coli [2] it was 3.13; in the data set on Klebsiella pneumoniae, 0.39; in the data set on Proteus vulgaris it was 1.56; with Pseudomonas aeruginosa, 6.25; in the data set on Serratia marcescens it was 6.25. In the data set with Staphylococcus aureus, the Activity is listed as 0.78. Also, the ED50 in the data set on Escherichia coli [1] turned out to be 6.06 mg/kg.
Take `CCn1cc(C(=O)O)c(=O)c2cc(F)c(N3CCN(CC(C)=O)CC3)cc21`: the Activity in the data set with Bacillus subtilis was 0.39; in the data set on Escherichia coli [2] it was 1.56; with Klebsiella pneumoniae, 0.2; with Proteus vulgaris it was 0.78; in the data set with Pseudomonas aeruginosa, 6.25; in the data set on Serratia marcescens, 6.25. Further, the Activity with Staphylococcus aureus came out at 0.39. Also, the ED50 with Escherichia coli [1] stood at 0.95 mg/kg; in the data set with Mus musculus [7] it was 18.5 mg/kg; with Mus musculus [8], 12.6 mg/kg. In addition, the Serum concentration with Mus musculus [3] is 23.6 µg/mL; in the data set with Mus musculus [4], 7.29 µg/mL; in the data set with Mus musculus [5] it was 2.69 µg/mL; in the data set with Mus musculus [6] it was 0.46 µg/mL; in the data set on Mus musculus [9] it was 8.88 µg/mL. Besides, the figures for the LD50 in [10] and in [11] were 684 mg/kg and above 4000 mg/kg, respectively.
With `CCn1cc(C(=O)O)c(=O)c2cc(F)c(N3CCN(CCC(C)=O)CC3)cc21`, the AUC in data set [12] is 12.9. In addition, the Activity with Bacillus subtilis is reported as 0.39; in the data set with Escherichia coli [2], 0.78; in the data set on Klebsiella pneumoniae it was 0.2; in the data set on Proteus vulgaris, 0.2; with Pseudomonas aeruginosa it was 0.78; in the data set on Serratia marcescens, 0.78. The Activity in the data set with Staphylococcus aureus came out at 0.78. This compound also had a median effective dose (ED50) in the data set on Escherichia coli [1] of 2.34 mg/kg. Moreover, the Serum concentration was 7.06 µg/mL in the data set with Mus musculus [3], 3.55 µg/mL in the data set on Mus musculus [4], 2.22 µg/mL with Mus musculus [5] and 1.18 µg/mL with Mus musculus [6].
Consider `CCn1cc(C(=O)O)c(=O)c2cc(F)c(N3CCN(C(C)C(C)=O)CC3)cc21` (stereo not given), for which the Activity with Bacillus subtilis stood at 0.78; in the data set with Escherichia coli [2] it was 3.13; in the data set on Klebsiella pneumoniae, 0.78; in the data set with Proteus vulgaris it was 1.56; in the data set with Pseudomonas aeruginosa it was 12.5; with Serratia marcescens it was 12.5. Moreover, the Activity with Staphylococcus aureus stood at 0.78. In the data set on Escherichia coli [1], the 50% effect level (ED50) was put at a dose of 3.53 mg/kg.
Regarding `CCn1cc(C(=O)O)c(=O)c2cc(F)c(N3CCN(CC(C)O)CC3)cc21` (stereo not given), the Activity with Bacillus subtilis was determined as 0.78; in the data set on Escherichia coli [2], 0.78; in the data set on Klebsiella pneumoniae, 0.2; in the data set on Proteus vulgaris, 0.78; with Pseudomonas aeruginosa, 6.25; in the data set with Serratia marcescens, 3.12. In the data set on Staphylococcus aureus, this compound registered an Activity of 0.39. Moreover, the ED50 was 3.9 mg/kg in the data set with Escherichia coli [1] and 3.5 mg/kg with Mus musculus [13]. The Serum concentration was 19.5 µg/mL in the data set on Mus musculus [3]; 20.2 µg/mL in the data set with Mus musculus [4]; 2.82 µg/mL with Mus musculus [6]; 4.48 µg/mL with Mus musculus [9]; 6.93 µg/mL in the data set with Mus musculus [18]. Also, the Serum level turned out to be 13.6 µg/mL in the data set with Mus musculus [14], 27.1 in the data set on Mus musculus [15], 11.8 µg/mL with Mus musculus [16] and 2.21 in the data set with Mus musculus [17].
Take `CCn1cc(C(=O)O)c(=O)c2cc(F)c(N3CCNCC3)cc21` [NORFLOXACIN]: the Activity in the data set with Bacillus subtilis is 0.39; with Escherichia coli [2] it was 0.39; in the data set on Klebsiella pneumoniae it was 0.2; in the data set on Proteus vulgaris, 0.2; in the data set with Pseudomonas aeruginosa, 0.78; with Serratia marcescens it was 0.78. In the data set with Staphylococcus aureus, this compound registered an Activity of 0.39. The ED50 in the data set with Escherichia coli [1] amounted to 4.38 mg/kg; in the data set with Mus musculus [7], 59 mg/kg; with Mus musculus [19], 36.4 mg/kg. Also, the 50% lethal dose (LD50) – broadly, the dose at which mortality reaches 50% – in [10] is 314 mg/kg.
